Reference: ChEMBL document CHEMBL2034874, “5-acetyl-2-arylbenzimidazoles as antiviral agents. Part 4” (Eur J Med Chem, 2012)

Experiments:
Poliovirus 1 = assay: Antiviral activity against Polio virus type 1 strain sabin ATCC VR-1562 infected in african green monkey Vero-76 cells assessed as reduction in viral plaque after 2 days by crystal violet staining; format: functional, cell-based, Human poliovirus 1 strain Sabin; conditions: Enterovirus C, ATCC VR-1562, Vero 76, 48 h
Vaccinia virus = assay: Antiviral activity against Vaccinia virus Elstree-Lister ATCC VR-1549 infected in african green monkey Vero-76 cells assessed as reduction in viral plaque after 3 days by crystal violet staining; format: functional, organism-based; conditions: Orthopoxvirus vaccinia, Elstree-Lister ATCC VR-1549, Vero 76, 72 h
[1] = Cytotoxicity against african green monkey Vero 76 cells after 48 to 96 hrs by MTT assay; format: cell-based; conditions: chlorocebus sabaeus
Coxsackievirus B5 = assay: Antiviral activity against Coxsackie virus type B5 Ohio-1 ATCC VR-29 infected in african green monkey Vero-76 cells assessed as reduction in viral plaque after 3 days by crystal violet staining; format: functional, organism-based; conditions: Enterovirus B, Ohio-1 ATCC VR-29, Vero 76, 72 h
Procedure, shortened: (§1)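 Vero-76 monolayers (2×10^5 cells/well) infected for 2 h at 50–100 PFU/well. Unadsorbed virus removed. D-MEM with 1% inactivated FBS, 0.75% methylcellulose and serial compound dilutions added. Incubation at 37 °C for 3 days (CVB-5, HSV-1) or 5 days (RSV). Fixed and stained with 50% ethanol/0.8% crystal violet, then plaques counted. EC50 by linear regression versus untreated controls.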

[2] = Cytotoxicity against MDBK cells after 48 to 96 hrs by MTT assay; format: cell-based, Bos taurus; conditions: cattle
Procedure, shortened: (§2)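 Mock-infected MDBK (6×10^5 cells/mL, MEM-E with 10% horse serum) or BHK (1×10^6 cells/mL, MEM-E with 10% FBS) cells incubated with serial compound dilutions at 37 °C and 5% CO2. Viability measured by MTT after 48–96 h. CC50 by linear regression against untreated controls.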

[3] = Cytotoxicity against human MT4 cells after 96 hrs by MTT assay; format: cell-based
Procedure, shortened: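 Exponentially growing MT-4 cells seeded at 1×10^5 cells/mL in RPMI-1640 with 10% FBS and incubated with serial compound dilutions at 37 °C and 5% CO2. Viability measured by MTT after 96 h. CC50 by linear regression against untreated controls.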

[4] = Cytotoxicity against BHK21 cells by MTT assay; format: cell-based, Mesocricetus auratus; conditions: hamster, BHK-21 cells; procedure, shortened: as §2
[5] = tested on: Human immunodeficiency virus 1; assay: Antiviral activity against HIV1 3B infected in human MT4 cells assessed as inhibition of virus-induced cytopathogenicity after 4 days by MTT assay; format: functional, organism-based; conditions: Human immunodeficiency virus 1, 3B, MT4, 96 h
Procedure, shortened: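 MT-4 cells (1×10^4/well) in RPMI with serial compound dilutions, infected with HIV-1 IIIB at 100 CCID50 (m.o.i. 0.01). Viability measured by MTT after 4 days at 37 °C. EC50 for 50% protection from cytopathogenicity obtained by linear regression against untreated controls.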

Yellow fever virus = assay: Antiviral activity against Yellow fever virus 17D infected in BHK21 cells assessed as inhibition of virus-induced cytopathogenicity after 3 to 4 days by MTT assay; format: functional, cell-based; conditions: BHK-21
[6] = Antiviral activity against BVDV1 NADL ATCC VR-534 infected in MDBK cells assessed as inhibition of virus-induced cytopathogenicity after 3 to 4 days by MTT assay; format: functional, cell-based, Bovine viral diarrhea virus 1-NADL; conditions: Bovine viral diarrhea virus isolates and strains, ATCC VR-534, MDBK
Procedure, shortened: (§3)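 BHK (5×10^4/well) or MDBK (3×10^4/well) cells grown to confluent monolayers overnight, infected at m.o.i. 0.01 in maintenance MEM-Earl with 0.5% inactivated FBS. Serially diluted compounds added after 1 h. Viability read by MTT after 3–4 days at 37 °C. Values are expressed as % of untreated controls, and EC50 is derived by linear regression. Duplicate samples.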

Human alphaherpesvirus 1 = assay: Antiviral activity against Herpes simplex virus type 1 KOS ATCC VR-1493 infected in african green monkey Vero-76 cells assessed as reduction in viral plaque after 3 days by crystal violet staining; format: functional, organism-based; conditions: Human alphaherpesvirus 1, KOS ATCC VR1493, Vero 76, 72 h; procedure, shortened: as §1
[7] = tested on: Mammalian orthoreovirus 1; assay: Antiviral activity against Reovirus 1 3651 ATCC VR-214 infected in BHK21 cells assessed as inhibition of virus-induced cytopathogenicity after 3 to 4 days by MTT assay; format: functional, organism-based; conditions: Mammalian orthoreovirus 1, 3651 ATCC VR-214, BHK-21; procedure, shortened: as §3
[8] = tested on: Vesicular stomatitis Indiana virus; assay: Antiviral activity against Vesicular stomatitis virus indiana ATCC VR-1540 infected in african green monkey Vero-76 cells assessed as reduction in viral plaque after 2 days by crystal violet staining; format: functional, organism-based; conditions: ATCC VR-1540, Vero 76, 48 h
[9] = Antiviral activity against Human respiratory syncytial virus A2 ATCC VR-1540 infected in african green monkey Vero-76 cells assessed as reduction in viral plaque after 5 days by crystal violet staining; format: functional, cell-based; conditions: ATCC VR-1540, Vero 76, 120 h; procedure, shortened: as §1

| SMILES | EC50 (Poliovirus 1) [µM] | EC50 (Vaccinia virus) [µM] | CC50 [1] [µM] | EC50 (Coxsackievirus B5) [µM] | CC50 [2] [µM] | CC50 at 96 h [3] [µM] | CC50 [4] [µM] | EC50 [5] [µM] | EC50 (Yellow fever virus) [µM] | EC50 [6] [µM] | EC50 (Human alphaherpesvirus 1) [µM] | EC50 [7] [µM] | EC50 [8] [µM] | EC50 [9] [µM] |
| --- | --- | --- | --- | --- | --- | --- | --- | --- | --- | --- | --- | --- | --- | --- |
| COc1ccc(-c2nc3cc(/C(C)=N/NC(N)=O)ccc3n2C2CCCCC2)c(OC)c1 | > 20 | > 20 | 20 | > 20 | 36 | 23 | 19 | > 23 | > 19 | 22 | > 20 | – | – | – |
| COc1ccc(-c2nc3cc(/C(C)=N/NC(N)=O)ccc3[nH]2)c(OC)c1 | > 80 | 80 | 80 | > 80 | > 100 | 21 | ≥ 100 | ≥ 21 | > 100 | 2.55 | – | > 100 | > 80 | – |
| COc1ccc(-c2nc3cc(/C(C)=N/NC(N)=S)ccc3n2C2CCCCC2)c(OC)c1 | > 20 | > 20 | 20 | > 20 | > 100 | 17 | 17 | ≥ 17 | > 17 | 4 | > 20 | > 17 | > 20 | > 20 |
| CC(=O)c1ccc2c(c1)nc(-c1ccccc1)n2C1CCCCC1 | > 80 | > 80 | 80 | > 80 | > 100 | 37 | 100 | > 37 | 13.2 | 60 | > 80 | > 100 | > 80 | 25 |
| C/C(=N\NC(N)=S)c1ccc2[nH]c(-c3ccccc3)nc2c1 | > 100 | – | > 100 | > 100 | 32 | ≥ 100 | 32 | > 100 | > 32 | 3.8 | – | > 32 | > 100 | > 100 |
| COc1ccc(-c2nc3cc(C(C)=O)ccc3[nH]2)cc1 | > 100 | > 100 | > 100 | > 100 | 58 | 24 | 40 | > 24 | > 40 | > 58 | – | – | – | – |
| CC(=O)c1ccc2[nH]c(-c3ccoc3)nc2c1 | > 100 | > 100 | > 100 | > 100 | ≥ 100 | > 100 | 98 | > 100 | > 98 | 22 | > 100 | – | > 100 | – |
| C/C(=N\NC(N)=S)c1ccc2[nH]c(-c3ccc(Cl)cc3)nc2c1 | > 100 | > 100 | > 100 | > 100 | > 100 | 2 | > 100 | > 2 | > 100 | 0.85 | – | > 100 | > 100 | – |
| C/C(=N\NC(N)=S)c1ccc2c(c1)nc(-c1ccccn1)n2C1CCCCC1 | > 20 | > 20 | 20 | > 20 | 41 | 23 | 24 | > 23 | > 24 | 26 | > 20 | – | > 20 | – |
| COc1ccc(-c2nc3cc(C(C)=O)ccc3[nH]2)c(OC)c1 | > 100 | > 100 | > 100 | > 100 | 73 | 50 | 50 | > 50 | > 50 | 21 | – | – | – | – |
| COc1ccc(-c2nc3cc(/C(C)=N/NC(N)=S)ccc3n2C2CCCCC2)cc1 | > 40 | > 40 | 40 | > 40 | 32 | 39 | – | > 39 | – | 7 | > 40 | – | > 40 | > 40 |
| C/C(=N\NC(N)=S)c1ccc2[nH]c(-c3ccc(C(F)(F)F)cc3)nc2c1 | > 22 | – | 22 | > 22 | 5 | 2 | 5 | > 2 | > 5 | > 1.8 | – | – | – | – |
| C/C(=N\NC(N)=S)c1ccc2c(c1)nc(-c1ccoc1)n2C1CCCCC1 | > 25 | > 25 | 25 | > 25 | > 100 | 21 | > 100 | > 21 | > 100 | > 100 | > 25 | – | > 25 | – |
| COc1ccc(-c2nc3cc(C(C)O)ccc3[nH]2)c(OC)c1OC (stereo unspecified) | > 100 | > 100 | ≥ 100 | > 100 | 60 | 79 | 60 | > 79 | > 60 | > 60 | > 100 | > 100 | – | > 100 |
| COc1ccc(-c2nc3cc(/C(C)=N/NC(N)=S)ccc3[nH]2)cc1 | > 100 | > 100 | > 100 | > 100 | 13 | 5 | 13 | > 5 | > 13 | 1.85 | – | > 13 | > 100 | – |
| C/C(=N\NC(N)=S)c1ccc2[nH]c(C3CCCCC3)nc2c1 | > 100 | > 100 | > 100 | > 100 | > 100 | 48 | 24 | > 48 | > 24 | 16 | – | – | > 100 | > 100 |
| CC(=O)c1ccc2[nH]c(C3CCCCC3)nc2c1 | > 100 | > 100 | > 100 | 47 | > 100 | > 100 | > 100 | > 100 | > 100 | > 100 | > 100 | > 100 | > 100 | – |
| COc1ccc(-c2nc3cc(/C(C)=N/O)ccc3[nH]2)c(OC)c1OC | > 100 | > 100 | > 100 | > 100 | > 100 | 51 | > 100 | > 51 | > 100 | > 100 | > 100 | > 100 | – | – |
| CC(=O)c1ccc2c(c1)nc(-c1ccoc1)n2C1CCCCC1 | > 80 | > 80 | 80 | > 80 | > 100 | 63 | 77 | > 63 | > 77 | > 100 | > 80 | – | – | – |
| CC(=O)c1ccc2c(c1)nc(-c1ccccn1)n2C1CCCCC1 | > 90 | > 90 | > 90 | > 90 | > 100 | 70 | ≥ 100 | > 70 | > 100 | > 100 | > 90 | – | > 90 | – |
